Compounds with a hit are over-represented: about 2.7% of the library has one in this group of screens.
DENV2 CPE rescue: protects cells from dengue virus 2 cytopathic effect | hit rate 1.7% among 350,000 | AID 651640 | DENV2-infected cells, cytopathic effect rescue, plate reader | CPE inhibition, % at 9.99 µM; in the data active = CPE inhibition above about 20%, passing the limit was not always enough; inconclusive = no clear call, values can overlap the other calls; tested in BHK-21 cells;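 also: 0% = median of neutral control wells and 100% = median of positive control wells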
CaV13 FRET inh: Disruptors of the CACNA1D IQ motif to Ca2+-dependent inactivation inhibitor domain association, primary screening, Förster resonance energy transfer in intact living …. HEK cells, CFP/YFP FRET ICDI-IQ, plate reader, 10 min; percent FRET-ratio fall versus neutral wells. inhibition, % at 12.3 µM. hit rate 0.098% among 340,000. AID 743397;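 active = mean replicate inhibition of at least 30% and at least 1% of replicates passing that level; inconclusive = only one of the two criteria is met; inactive = neither criterion is met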;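 also: 0% = median of the neutral control wells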
AF4-AF9 inh: MLL-AF4/AF9 protein interaction inhibition. P42568. hit rate 0.47% among 350,000. AlphaScreen, biotin-AF4 peptide binding to FLAG-AF9. inhibition, % at 10 µM. AID 651704;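 active = every replicate reaching a set inhibition limit, whatever the replicate mean, cut at about 25% in these data; inconclusive = mean inhibition reaches that limit but some replicates miss it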;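 also: 0% = plate neutral control median and 100% = total signal loss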
S100A4 MyoIIA: inhibitors of human S100A4 binding to myosin IIA peptide; P26447; S100A4/TAMRA-MyoIIA peptide fluorescence polarization; inhibition, % at 10.7 µM; hit rate 0.14% among 360,000;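 active = mean inhibition of at least 70% across replicates, with every replicate also reaching that level; inconclusive = mean inhibition reaches 70% but some replicates fall short; inactive = mean inhibition below 70%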
Target sequence (P26447 whole entry, looked up): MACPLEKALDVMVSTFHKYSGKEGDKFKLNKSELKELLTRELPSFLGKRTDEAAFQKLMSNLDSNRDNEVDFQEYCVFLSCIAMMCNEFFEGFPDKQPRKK
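Assay system: human S100A4 monomer with TAMRA-labelled myosin IIA peptide / Buffer or medium: Calcium-containing HEPES buffer, pH 7.2 / Reagent: TAMRA-labelled myosin IIA heavy-chain peptide probe, 5 nM / Compound: one dose per compound / Timing: polarization read 5 min after assay mix addition, stable 5–60 min / Benchmarks: neutral control DMSO, positive control TFP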
SIRT5 block: blocks human SIRT5 desuccinylation of peptide; Q9NXA8; Purified SirT5, succinyl-peptide AMC, trypsin-coupled fluorescence; inhibition, % at 15 µM; hit rate 1.1% among 330,000; in the data active = inhibition above about 15%; inconclusive = no clear call, values can overlap the other calls
Target sequence (Q9NXA8 whole entry, looked up): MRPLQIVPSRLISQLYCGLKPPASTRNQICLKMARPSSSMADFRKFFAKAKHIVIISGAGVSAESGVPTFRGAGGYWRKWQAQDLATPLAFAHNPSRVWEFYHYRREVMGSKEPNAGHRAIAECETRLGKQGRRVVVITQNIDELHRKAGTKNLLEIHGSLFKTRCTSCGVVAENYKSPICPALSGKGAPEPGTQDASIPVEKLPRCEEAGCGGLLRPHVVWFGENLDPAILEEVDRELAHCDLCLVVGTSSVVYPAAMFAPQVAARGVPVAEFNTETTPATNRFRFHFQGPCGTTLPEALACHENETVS
Numbers without * were called inactive; u = inconclusive; x = no result given; ! = repeats disagree.

SMILES	DENV2 CPE rescue	CaV13 FRET inh	AF4-AF9 inh	S100A4 MyoIIA	SIRT5 block
OC[C@H]1[C@@H](c2ccc(C#CC3CCCC3)cc2)[C@@H]2CN(CCC(F)(F)F)CCCCN12	-5	x	22	-3	0
C/C=C/c1ccccc1[C@H]1[C@@H](C#N)N(C(=O)NC2CCCC2)[C@H]1CO	60*	x	0	4	1
CCOC(=O)C1CCN(C(=O)COC(=O)c2ccc([N+](=O)[O-])o2)CC1	76*	-2	-3	7	-6
C[C@H]1CN([C@@H](C)CO)S(=O)(=O)c2ccc(/C=C/c3ccccc3)cc2O[C@H]1CN(C)C(=O)C1CC1	2	x	11	-10	15*
O=C(O)COc1ccc(/C=N/NC(=O)c2ccc(-c3csc(Nc4ccc(Cl)cc4)n3)cc2)cc1	x	-2	0	1	28*
O=C(N[C@H]1CC[C@H](CC(=O)N2CCCCC2)O[C@H]1CO)c1ccccn1	-1	x	-1	5	6
COC(=O)[C@@H]1C[C@H]2CC[C@H](O)C[C@H]2N1Cc1ccc(C(F)(F)F)cc1	61*	-5	1	-6	x
C[C@@H]1CN([C@@H](C)CO)C(=O)Cc2cc(NC(=O)CCCCCC(=O)Nc3ccccc3N)ccc2O[C@@H]1CN(C)Cc1ccc(-c2ccccc2)cc1	13	x	2	-1	-2
Cc1noc(C)c1S(=O)(=O)Nc1cccc2c1O[C@@H](CN(C)S(=O)(=O)c1ccccc1)[C@@H](C)CN([C@H](C)CO)C2=O	11	x	-12	-23	-4
Cc1noc(C)c1S(=O)(=O)Nc1ccc2c(c1)C(=O)N([C@H](C)CO)C[C@H](C)[C@@H](CN(C)C(=O)Nc1ccccc1)O2	u	-4	-3	-8	10
COCCn1c(SCC(=O)N2CCC(C)CC2)nc2c(c1=O)SCC2	2	-8	-1	10	25*
CN1C(=O)c2cc(NS(=O)(=O)c3cccc(F)c3)ccc2OC[C@H]2O[C@@H](CC(=O)O)CC[C@@H]21	71*	x	-3	8	1
O=C(C[C@H]1C[C@H]2c3cc(NS(=O)(=O)c4ccc(F)cc4)ccc3O[C@H]2[C@@H](CO)O1)N1CCc2ccccc2C1	1	x	4	2	4
C[C@@H]1CN([C@@H](C)CO)C(=O)c2c(c3ccccc3n2C)-c2ccccc2CO[C@H]1CN(C)Cc1cccc2c1OCCCO2	21*	x	13	-1	7
C[C@H]1CN([C@@H](C)CO)C(=O)Cc2cc(NC(=O)C3CC3)ccc2O[C@H]1CN(C)Cc1ccc(Cl)c(Cl)c1	1	x	-3	4	5
Cc1noc(C)c1S(=O)(=O)Nc1ccc2c(c1)C(=O)N([C@@H](C)CO)C[C@@H](C)[C@H](CN(C)Cc1ccc(C(=O)O)cc1)OCCCC[C@H](C)O2	24*	x	-15	-17	-1
C[C@@H]1CN([C@H](C)CO)C(=O)Cc2cc(NC(=O)CCN3CCOCC3)ccc2O[C@H]1CN(C)Cc1ccc(-c2ccccc2)cc1	-2	x	10	-6	2
CCN=c1scc(C)n1/N=C/c1ccc(O)c(O)c1O	x	-4	x	x	x
CCOC(=O)c1[nH]ncc1CN1CCCC(C(=O)c2cccc(OC(C)C)c2)C1 (configuration not stated)	x	-5	x	x	x
Cc1ccc(S(=O)(=O)N(C)C[C@H]2Oc3c(NS(C)(=O)=O)cccc3C(=O)N([C@@H](C)CO)C[C@@H]2C)cc1	4	x	1	-29	3
COCC(=O)N(C)C[C@@H]1Oc2ncc(C#CC3(O)CCCC3)cc2C(=O)N([C@@H](C)CO)C[C@@H]1C	-5	x	-2	-3	-2
O=C(O)C[C@H]1CC[C@@H](NC(=O)c2ccncc2)[C@@H](CO)O1	18	x	-1	-12	-3
COc1ccc(CC(=O)NCCS(=O)(=O)N2CCN(c3ccccc3OC)CC2)cc1	-4	-15	-21	-37	-5
C[n+]1ccc(/C=C/c2c[nH]c3ccc(F)cc23)cc1	2	-91	2	-1	26*
CN(C)C(=O)c1cccc(-c2ccc([C@@H]3[C@@H](C#N)N(C(=O)C4CCC4)[C@@H]3CO)cc2)c1	26*	x	-2	4	-3
SMILES	DENV2 CPE rescue	CaV13 FRET inh	AF4-AF9 inh	S100A4 MyoIIA	SIRT5 block
O=C(c1ccncc1)N1CC(=O)N2[C@@H](CO)[C@H](c3ccc(-c4cccnc4)cc3)[C@@H]2C1	0	x	-5	-14	-10
CCS(=O)(=O)Nc1ccc2c(c1)C(=O)N(C)[C@H]1CC[C@H](CC(=O)N3CCCCC3)O[C@H]1CO2	-5	x	-2	-33	-2
C[C@@H]1CN([C@H](C)CO)C(=O)c2cc(NC(=O)Nc3ccc(C(F)(F)F)cc3)ccc2O[C@@H]1CN(C)C(=O)Nc1ccc(C(F)(F)F)cc1	-5	x	1	106*	6
O=C(NCc1ccccc1)c1ccccc1	20*	x	-14	-1	0
COC(=O)c1ccc2nc(-c3ccc(C)cc3)c(Cc3ccccc3)n2c1	-5	-10	-2	-9	24*
Cc1ccc(S(=O)(=O)N2CCC(=O)N([C@H](COCc3cccc(Cl)c3)Cc3ccccc3)CC2)cc1	19	-7	-11	-2	40*
C[C@@H]1CCCCO[C@H](CN(C)Cc2ccc(C(F)(F)F)cc2)[C@H](C)CN([C@H](C)CO)C(=O)c2cc(NC(=O)c3ccncc3)ccc2O1	u	x	2	-31	20*
CO[C@@H]1CN(C)C(=O)c2cc(NC(=O)Nc3ccccc3)ccc2OC[C@H](C)N(C(C)=O)C[C@H]1C	-6	x	4	2	3
Cc1ccc(S(=O)(=O)N[C@@H]2CC[C@H](CCNC(=O)CN3CCOCC3)O[C@@H]2CO)cc1	2	x	0	-4	-4
O=C(O)CCNC(=O)c1ccc(NC(=O)C(c2ccccc2)c2ccccc2)cc1	-6	-1	3	1	57*
COc1ccc(S(=O)(=O)Nc2ccc3c(c2)C(=O)N([C@H](C)CO)C[C@H](C)[C@@H](CN(C)S(=O)(=O)c2ccc(Cl)cc2)OCCCC[C@H](C)O3)cc1	-2	x	0	0	0
C[C@@H]1CN([C@H](C)CO)C(=O)c2cc(NC(=O)NC3CCCCC3)ccc2O[C@@H](C)CCCCO[C@H]1CN(C)Cc1ccc(C(=O)O)cc1	2	x	4	14	0
